Assays:
[1] = target: T1, Adrenergic receptor alpha-2 (Rattus norvegicus) (UniProt P22086+P19328+P22909); assay: The binding affinity was evaluated on alpha-2 adrenergic receptor expressed in rat cortex by using [3H]rauwolscine as radioligand.
Outline: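 Male Sprague-Dawley rat cerebral cortex membranes, washed in Tris-HCl pH 7.4 and held in buffer with 10 μM pargiline and 0.1% ascorbic acid. Incubated 30 min at 25 °C with 0.5-1.5 nM [3H]rauwolscine; nonspecific binding with 10 μM phentolamine. Filtration, scintillation counting. Ki from Cheng-Prusoff; 2-3 experiments in triplicate.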

[2] = target: T2, Alpha-1B adrenergic receptor (Homo sapiens) (UniProt P35368); assay: The binding affinity was evaluated on cloned human alpha-1B adrenergic receptor expressed in chinese hamster ovary(CHO) cells by using [3H]prazosin as radioligand.; format: cell-based
T2 sequence (whole entry): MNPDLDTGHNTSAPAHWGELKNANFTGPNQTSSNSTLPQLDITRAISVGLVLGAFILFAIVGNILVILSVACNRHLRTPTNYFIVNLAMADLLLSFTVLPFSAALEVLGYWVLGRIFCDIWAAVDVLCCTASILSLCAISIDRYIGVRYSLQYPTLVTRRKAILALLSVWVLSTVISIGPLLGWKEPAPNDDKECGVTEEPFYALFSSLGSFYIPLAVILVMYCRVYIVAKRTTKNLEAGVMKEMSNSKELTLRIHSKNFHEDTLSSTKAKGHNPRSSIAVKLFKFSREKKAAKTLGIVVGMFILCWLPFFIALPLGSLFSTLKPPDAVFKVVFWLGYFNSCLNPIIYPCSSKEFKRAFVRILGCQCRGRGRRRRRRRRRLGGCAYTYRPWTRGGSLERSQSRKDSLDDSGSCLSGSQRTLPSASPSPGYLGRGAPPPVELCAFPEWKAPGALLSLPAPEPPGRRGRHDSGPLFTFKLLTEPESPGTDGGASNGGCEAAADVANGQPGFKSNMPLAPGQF
Outline: (§1)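 Membranes (30 μg protein) from CHO cells stably expressing each human α1 subtype, in 50 mM Tris-HCl pH 7.4. Incubated with 0.1–0.4 nM [3H]prazosin for 30 min at 25 °C, competitor 1 pM–10 μM. Nonspecific binding with 10 μM phentolamine. Ki by Cheng-Prusoff. 2–3 experiments in triplicate.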

[3] = target: T3, Alpha-1A adrenergic receptor (Homo sapiens) (UniProt P35348); assay: The binding affinity was evaluated on cloned human alpha-1A adrenergic receptor expressed in chinese hamster ovary(CHO) cells by using [3H]prazosin as radioligand.; format: cell-based; outline: as §1
T3 sequence (whole entry): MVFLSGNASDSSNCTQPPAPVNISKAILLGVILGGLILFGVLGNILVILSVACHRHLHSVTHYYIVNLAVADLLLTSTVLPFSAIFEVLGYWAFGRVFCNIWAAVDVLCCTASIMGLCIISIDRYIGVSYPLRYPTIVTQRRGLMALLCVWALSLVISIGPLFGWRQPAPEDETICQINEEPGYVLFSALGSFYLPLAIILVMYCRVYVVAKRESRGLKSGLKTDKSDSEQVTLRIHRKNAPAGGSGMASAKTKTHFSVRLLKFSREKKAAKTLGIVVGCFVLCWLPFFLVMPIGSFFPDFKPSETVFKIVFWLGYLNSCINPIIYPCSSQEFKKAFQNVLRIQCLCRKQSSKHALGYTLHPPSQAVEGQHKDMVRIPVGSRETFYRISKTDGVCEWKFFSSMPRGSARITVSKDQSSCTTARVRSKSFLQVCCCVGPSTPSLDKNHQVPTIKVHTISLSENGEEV

[4] = target: T2, Alpha-1B adrenergic receptor (Homo sapiens); assay: The binding affinity was evaluated on cloned human Alpha-1B adrenergic receptor expressed in chinese hamster ovary(CHO) cells by using [3H]prazosin as radioligand.; format: cell-based; outline: as §1
[5] = target: T4, Alpha-1A adrenergic receptor (Rattus norvegicus) (UniProt P43140); assay: Antagonist affinity was expressed as apparent pKb at Alpha-1A adrenergic receptor on isolated rat prostatic vas deferens (alpha1A).; format: functional, tissue-based
T4 sequence (whole entry): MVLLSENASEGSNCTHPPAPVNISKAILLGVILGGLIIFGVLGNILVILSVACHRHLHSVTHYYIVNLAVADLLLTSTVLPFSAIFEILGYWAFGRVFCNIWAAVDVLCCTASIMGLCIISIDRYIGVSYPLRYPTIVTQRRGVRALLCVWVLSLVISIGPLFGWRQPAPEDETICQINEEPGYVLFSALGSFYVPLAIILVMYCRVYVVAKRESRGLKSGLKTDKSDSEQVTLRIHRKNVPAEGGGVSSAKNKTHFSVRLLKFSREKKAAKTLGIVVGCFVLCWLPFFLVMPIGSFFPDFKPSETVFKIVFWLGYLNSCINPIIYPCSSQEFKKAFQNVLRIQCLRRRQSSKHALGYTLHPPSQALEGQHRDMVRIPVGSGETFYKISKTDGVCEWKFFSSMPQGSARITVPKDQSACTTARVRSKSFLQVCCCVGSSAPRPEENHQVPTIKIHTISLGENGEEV
Outline: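 Rat prostatic vas deferens in Tyrode with 0.1 μM cocaine. Equilibrated 60 min, primed twice with 10 μM noradrenaline, then a control cumulative (–)-noradrenaline curve recorded isometrically. Antagonist equilibrated 30 min before a repeat curve. Apparent pKb = log(DR−1) − log[B], with DR as the ratio of agonist EC50 with/without antagonist. 2–3 antagonist concentrations, each tested four times.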

[6] = target: T1, Adrenergic receptor alpha-2 (Rattus norvegicus); assay: The binding affinity was evaluated on Alpha-2 adrenergic receptor expressed in rat cortex by using [3H]rauwolscine as radioligand.
Outline: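 Male Sprague-Dawley rat cerebral cortex membranes, washed in Tris-HCl pH 7.4 and resuspended with 10 μM pargyline and 0.1% ascorbic acid. Incubated 30 min at 25 °C with 0.5–1.5 nM [3H]rauwolscine. Nonspecific binding with 10 μM phentolamine. Filtration on PEI-treated filters. Ki by Cheng-Prusoff. 2–3 experiments in triplicate.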

[7] = target: T5, Alpha-1D adrenergic receptor (Homo sapiens) (UniProt P25100); assay: The binding affinity was evaluated on cloned human Alpha-1D adrenergic receptor expressed in chinese hamster ovary(CHO) cells by using [3H]-prazosin as radioligand.; format: cell-based; outline: as §1
T5 sequence (whole entry): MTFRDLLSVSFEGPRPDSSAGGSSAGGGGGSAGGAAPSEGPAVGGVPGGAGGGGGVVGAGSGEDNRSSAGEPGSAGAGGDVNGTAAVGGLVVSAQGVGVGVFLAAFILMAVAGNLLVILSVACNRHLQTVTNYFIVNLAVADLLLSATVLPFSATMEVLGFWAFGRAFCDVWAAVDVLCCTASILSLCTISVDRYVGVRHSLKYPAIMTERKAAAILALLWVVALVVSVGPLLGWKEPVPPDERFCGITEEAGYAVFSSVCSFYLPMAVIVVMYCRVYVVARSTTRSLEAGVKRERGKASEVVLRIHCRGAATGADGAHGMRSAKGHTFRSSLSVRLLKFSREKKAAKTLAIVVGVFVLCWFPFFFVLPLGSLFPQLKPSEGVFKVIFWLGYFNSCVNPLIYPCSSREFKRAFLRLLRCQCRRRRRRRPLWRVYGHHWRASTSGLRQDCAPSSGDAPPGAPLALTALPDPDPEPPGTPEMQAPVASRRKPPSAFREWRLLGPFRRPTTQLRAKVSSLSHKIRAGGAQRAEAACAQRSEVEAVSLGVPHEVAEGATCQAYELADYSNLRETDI

| pKi [1] | pKi [2] | pKi [3] | pKi [4] | pKb [5] | pKi [6] | pKi [7] | Compound |
| --- | --- | --- | --- | --- | --- | --- | --- |
| < 6 | 6.84 | 9.22 | – | – | – | – | COc1cccc(OC)c1OCCNCC1C(=O)c2ccccc2OC1c1ccccc1 (stereo not given) |
| – | – | – | 6.58 | 7.36 | < 6 | 7.28 | COc1cccc(OC)c1OCCNCC1Oc2ccccc2CC1c1ccccc1 (stereo in doubt; 7) |
| – | – | – | 9.27 | 8.39 | – | 10.2 | COc1cccc(OC)c1OCCNCCOc1ccccc1OCc1ccccc1 |

Source: ChEMBL document CHEMBL1132324, “Structure-activity relationships in 1,4-benzodioxan-related compounds. 6. Role of the dioxane unit on selectivity for alpha(1)-adrenoreceptor subtypes” (J Med Chem, 1999)
